The source of these data is ChEMBL document CHEMBL1125076, “In vivo intracerebral microdialysis studies in rats of MPP+ analogues and related charged species” (1990).

Molecules are shown by their SMILES.

Holding throughout (assay type): functional
The species named for experiment [1] is Rattus norvegicus. The experiment is described as follows: Percentage of basal lactate efflux before starting the drug perfusion (1 min) with average basal level 689+/-103 pmol/min.
For experiment [2], the species on record is Rattus norvegicus. The experiment is described as follows: Percentage of basal lactate efflux before starting the drug perfusion (15 min) with average basal level 689+/-103 pmol/min. The essentials:
(§1)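 Rat striatal microdialysis via U-shaped cellulose-membrane cannula, Ringer perfusion. Once lactate efflux stabilized, test compound perfused as 10 mM solution in Ringer for 15–150 min. Dialysate mixed on-line with lactate dehydrogenase (5 mg/mL) and 0.5 mM NAD+ in carbonate buffer pH 9.5. NADH formed was separated by C18 HPLC (0.05 M phosphate, pH 6.8) and detected electrochemically at 650 mV. Samples injected every 5 min. Change expressed as % of basal. At least duplicate experiments.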

The species entered for experiment [3] is Rattus norvegicus. The experiment is described as follows: (§2) Percentage of basal lactate efflux before starting the drug perfusion (150 min) with average basal level 689+/-103 pmol/min. In a few lines: as §1
The species entered for experiment [4] is Rattus norvegicus. The experiment is described as §2. The source holds these as a separate data set.

Turning to `C[n+]1ccc(-c2ccccc2)cc1`, the Basal in the experiment listed under Rattus norvegicus [1] was found to be 210%; in the experiment filed under Rattus norvegicus [2], 280%. On to `C[n+]1ccccc1-c1ccccc1`, for which the Basal in the experiment listed under Rattus norvegicus [2] was 160%. As to `C[n+]1cccc2ccccc21`, the Basal in the experiment listed under Rattus norvegicus [2] turned out to be 190%; in the experiment filed under Rattus norvegicus [3] it was 200%. On to `Cc1ccccc1-c1cc[n+](C)cc1`, for which the Basal in the experiment listed under Rattus norvegicus [1] was determined as 155%. Take `Cc1ccc(-[n+]2ccc(C)cc2)cc1`: the Basal in the experiment filed under Rattus norvegicus [1] was 180%; in the experiment listed under Rattus norvegicus [2], 230%. Take `Cc1cc(-c2ccccc2)cc[n+]1C`: in the experiment filed under Rattus norvegicus [1], the Basal came to 200%.

For the compound `C[n+]1ccc(C(C)(C)C)cc1`, the Basal in the experiment listed under Rattus norvegicus [2] is listed as 106%. On the same count and under the same terms, as for `C[n+]1ccc(-c2ccccc2)nc1`, the figure is 102%.

`C[n+]1cccc(-c2ccccc2)c1` registered a Basal in the experiment listed under Rattus norvegicus [2] of 240%. In the experiment filed under Rattus norvegicus [4], `c1ccc2c(c1)CCNC2` [1,2,3,4-TETRAHYDROISOQUINOLINE] gave a Basal of 98%.
